Source: ChEMBL document CHEMBL2380270, “Radiosynthesis and first evaluation in mice of [(18)F]NS14490 for molecular imaging of α7 nicotinic acetylcholine receptors” (Bioorg Med Chem, 2013)
pKi: −log10 of the molar value.

Experiments:
[1] = molecular target: T1, Neuronal acetylcholine receptor subunit alpha-7 (Homo sapiens, UniProt P36544); assay: Binding affinity to alpha7 nAChR (unknown origin)
Procedure, shortened: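 Radioligand competition on homogenates of SH-SY5Y cells transfected with human α7 nAChR. [³H]methyllycaconitine at about 0.3 nM working concentration, test ligand in serial dilution 10 pM–10 µM. Buffer 50 mM Tris–HCl pH 7.4 with 120 mM NaCl, 5 mM KCl, 2.5 mM MgCl₂, 1 mM CaCl₂. Nonspecific binding defined with 300 µM (−)-nicotine tartrate. Incubated 240 min at room temperature, then filtered on PEI-soaked GF/B and counted by scintillation. Run in triplicate; IC50 by non-linear regression, Ki by Cheng–Prusoff.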

Brain [2] = assay: Biodistribution in CD1 mouse brain measured at 60 mins by autoradiographic analysis; format: ADME, organism-based; conditions: in vivo, 1 h
Liver = assay: Biodistribution in CD1 mouse liver at 200 to 300 kBq, iv measured at 60 mins by gamma counting analysis in presence of NS6740; format: ADME, organism-based; conditions: in vivo, 1 h
Procedure, shortened: (§1)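 Blocking design in female CD-1 mice, n = 7 per group. The blocker was given at 10 mg kg^-1 i.p. in 0.9% saline 10 min before i.v. 200–300 kBq [18F]radiotracer. Mice were killed at 60 min p.i. and organs weighed and gamma-counted as % ID per g wet weight. Blocked groups were compared with controls by two-tailed independent Student's t test.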

[3] = Biodistribution in CD1 mouse urine at 200 to 300 kBq, iv measured at 60 mins by gamma counting analysis in presence of NS6740; format: ADME, organism-based; conditions: in vivo, 1 h
Procedure, shortened: (§2)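 Female CD-1 mice given 200–300 kBq tracer intravenously. Animals anaesthetised for blood and urine sampling, then killed by cervical dislocation at 5, 15, 30 or 60 min (n = 3 per time; n = 7 at 60 min). Organs removed and weighed, activity gamma-counted, expressed as % injected dose per g wet weight. Blocking arm: 10 mg/kg i.p. in 0.9% saline, 10 min before tracer; two-tailed unpaired t test versus control.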

Mus musculus [4] = assay: Biodistribution in CD1 mouse thymus at 200 to 300 kBq, iv measured at 60 mins by gamma counting analysis in presence of NS6740; format: ADME, organism-based; conditions: in vivo, 1 h; procedure, shortened: as §2
[5] = molecular target: Neuronal acetylcholine receptor subunit alpha-7 (Rattus norvegicus, UniProt Q05941); assay: Displacement of [3H]A-585539 from rat brain alpha7 nAChR by scintillation counting analysis
Sequence of Neuronal acetylcholine receptor subunit alpha-7 (Rattus norvegicus, UniProt Q05941) (Q05941 whole entry): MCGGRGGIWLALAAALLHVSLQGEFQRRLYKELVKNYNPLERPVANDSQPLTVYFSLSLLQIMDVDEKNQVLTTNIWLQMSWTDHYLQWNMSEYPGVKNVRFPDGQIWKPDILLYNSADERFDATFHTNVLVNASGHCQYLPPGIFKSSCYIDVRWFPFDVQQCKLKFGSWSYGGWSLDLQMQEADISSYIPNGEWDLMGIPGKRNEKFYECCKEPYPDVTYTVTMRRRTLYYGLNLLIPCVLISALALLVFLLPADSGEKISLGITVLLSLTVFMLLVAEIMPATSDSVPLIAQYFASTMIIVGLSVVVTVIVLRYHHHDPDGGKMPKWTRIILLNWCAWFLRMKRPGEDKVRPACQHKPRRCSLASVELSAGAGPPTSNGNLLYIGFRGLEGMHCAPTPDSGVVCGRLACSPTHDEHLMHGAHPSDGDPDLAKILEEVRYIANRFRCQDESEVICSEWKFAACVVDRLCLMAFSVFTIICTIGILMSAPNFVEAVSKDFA

Zone of skin = assay: Biodistribution in CD1 mouse skin at 200 to 300 kBq, iv measured at 60 mins by gamma counting analysis in presence of NS6740; format: ADME, organism-based; conditions: in vivo, 1 h; procedure, shortened: as §1
Heart = assay: Biodistribution in CD1 mouse heart at 200 to 300 kBq, iv measured at 60 mins by gamma counting analysis in presence of NS6740; format: ADME, organism-based; conditions: in vivo, 1 h
Procedure, shortened: (§3)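 Blocking study in female CD-1 mice, n = 7 per blocker, with a matching control group. SSR180711 or NS6740 given at 10 mg kg⁻¹ ip in 0.9% saline 10 min before iv radiotracer (200–300 kBq). Organs taken at 60 min p.i., weighed and gamma-counted; uptake as % ID per g wet weight. Compared with control by two-tailed independent Student's t test.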

Lung = assay: Biodistribution in CD1 mouse lung at 200 to 300 kBq, iv measured at 60 mins by gamma counting analysis in presence of NS6740; format: ADME, organism-based; conditions: in vivo, 1 h; procedure, shortened: as §1
Kidney = assay: Biodistribution in CD1 mouse kidney at 200 to 300 kBq, iv measured at 60 mins by gamma counting analysis in presence of NS6740; format: ADME, organism-based; conditions: in vivo, 1 h; procedure, shortened: as §3
Pancreas = assay: Biodistribution in CD1 mouse pancreas at 200 to 300 kBq, iv measured at 60 mins by gamma counting analysis in presence of NS6740; format: ADME, organism-based; conditions: in vivo, 1 h; procedure, shortened: as §1
Femur = assay: Biodistribution in CD1 mouse femur at 200 to 300 kBq, iv measured at 60 mins by gamma counting analysis in presence of NS6740; format: ADME, organism-based; conditions: in vivo, 1 h; procedure, shortened: as §3
Mus musculus [6] = assay: Biodistribution in CD1 mouse adrenal at 200 to 300 kBq, iv measured at 60 mins by gamma counting analysis in presence of NS6740; format: ADME, organism-based, Adrenal gland; conditions: in vivo, 1 h; procedure, shortened: as §3
Mus musculus [7] = assay: Biodistribution in CD1 mouse large intestine at 200 to 300 kBq, iv measured at 60 mins by gamma counting analysis in presence of NS6740; format: ADME, organism-based; conditions: in vivo, 1 h; procedure, shortened: as §3
Mus musculus [8] = assay: Biodistribution in CD1 mouse small intestine at 200 to 300 kBq, iv measured at 60 mins by gamma counting analysis in presence of NS6740; format: ADME, organism-based; conditions: in vivo, 1 h; procedure, shortened: as §1
Stomach = assay: Biodistribution in CD1 mouse stomach at 200 to 300 kBq, iv measured at 60 mins by gamma counting analysis in presence of NS6740; format: ADME, organism-based; conditions: in vivo, 1 h; procedure, shortened: as §1
Blood = assay: Biodistribution in CD1 mouse blood at 200 to 300 kBq, iv measured at 60 mins by gamma counting analysis in presence of NS6740; format: ADME, organism-based; conditions: in vivo, 1 h; procedure, shortened: as §3
Spleen = assay: Biodistribution in CD1 mouse spleen at 200 to 300 kBq, iv measured at 60 mins by gamma counting analysis in presence of NS6740; format: ADME, organism-based; conditions: in vivo, 1 h; procedure, shortened: as §1
Muscle tissue = assay: Biodistribution in CD1 mouse muscle at 200 to 300 kBq, iv measured at 60 mins by gamma counting analysis in presence of NS6740; format: ADME, organism-based; conditions: in vivo, 1 h; procedure, shortened: as §1
Urinary bladder = assay: Biodistribution in CD1 mouse bladder at 200 to 300 kBq, iv measured at 60 mins by gamma counting analysis in presence of NS6740; format: ADME, organism-based; conditions: in vivo, 1 h; procedure, shortened: as §3
Brain [9] = assay: Biodistribution in CD1 mouse brain at 200 to 300 kBq, iv measured at 60 mins by gamma counting analysis in presence of NS6740; format: ADME, organism-based; conditions: in vivo, 1 h; procedure, shortened: as §3
[10] = Ratio of drug level in brain to plasma in CD1 mouse at 200 to 300 kBq, iv measured at 5 mins; format: ADME, organism-based; conditions: read-out: BPR
Procedure, shortened: (§4)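 Female CD-1 mice injected intravenously with 200–300 kBq tracer. Animals killed at 5, 15, 30 and 60 min (n = 3; n = 7 at 60 min). Brain and plasma activity gamma-counted as % ID/g wet weight, and the brain-to-plasma ratio taken from these values.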

[11] = Stability of the compound in Tris-HCl buffer assessed as compound remaining at pH 6.7 measured at 5 mins by radio-TLC analysis; format: physicochemical; conditions: read-out: Stability
Procedure, shortened: (§5)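 Tracer formulated in isotonic saline, then diluted 1:20 into 50 mM Tris–HCl (pH 6.7) or PBS (pH 7.2). Stirred at 40 °C for up to 2 h, sampled at 5, 10, 30, 60, 90 and 120 min, and analysed by radio-TLC for intact tracer.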

[12] = Stability of the compound in Tris-HCl buffer assessed as compound remaining at pH 6.7 measured up to 2 hrs by radio-TLC analysis; format: physicochemical; conditions: read-out: Stability; procedure, shortened: as §5
[13] = Stability of the compound in PBS buffer assessed as compound remaining at pH 7.2 measured up to 2 hrs by radio-TLC analysis; format: physicochemical; conditions: read-out: Stability; procedure, shortened: as §5
[14] = Ratio of drug level in brain to plasma in CD1 mouse at 200 to 300 kBq, iv measured at 30 mins; format: ADME, organism-based; conditions: read-out: BPR; procedure, shortened: as §4
[15] = Cyclohexane-PBS distribution coefficient, log D of the compound at pH 7.2 after 30 mins by shake-flask method; format: physicochemical; conditions: pH 7.2, 0.5 h
[16] = n-Octanol-PBS distribution coefficient, log D of the compound at pH 7.2 after 30 mins by shake-flask method; format: physicochemical
[17] = Ratio of drug level in brain to plasma in CD1 mouse at 200 to 300 kBq, iv measured at 15 mins; format: ADME, organism-based; conditions: read-out: BPR; procedure, shortened: as §4
[18] = Ratio of drug level in brain to plasma in CD1 mouse at 200 to 300 kBq, iv measured at 60 mins; format: ADME, organism-based; conditions: read-out: BPR; procedure, shortened: as §4
[19] = Stability of the compound in PBS buffer assessed as compound remaining at pH 7.2 measured at 5 mins by radio-TLC analysis; format: physicochemical; conditions: read-out: Stability; procedure, shortened: as §5
[20] = molecular target: Neuronal acetylcholine receptor; alpha3/beta4 (Homo sapiens, UniProt P30926+P32297); assay: Displacement of (+/-)[3H]-epibatidine from human alpha3beta4 nAChR transfected in HEK293 cells after 90 mins by liquid scintillation counting analysis; format: cell-based
Sequence of Neuronal acetylcholine receptor; alpha3/beta4 (P30926 whole entry): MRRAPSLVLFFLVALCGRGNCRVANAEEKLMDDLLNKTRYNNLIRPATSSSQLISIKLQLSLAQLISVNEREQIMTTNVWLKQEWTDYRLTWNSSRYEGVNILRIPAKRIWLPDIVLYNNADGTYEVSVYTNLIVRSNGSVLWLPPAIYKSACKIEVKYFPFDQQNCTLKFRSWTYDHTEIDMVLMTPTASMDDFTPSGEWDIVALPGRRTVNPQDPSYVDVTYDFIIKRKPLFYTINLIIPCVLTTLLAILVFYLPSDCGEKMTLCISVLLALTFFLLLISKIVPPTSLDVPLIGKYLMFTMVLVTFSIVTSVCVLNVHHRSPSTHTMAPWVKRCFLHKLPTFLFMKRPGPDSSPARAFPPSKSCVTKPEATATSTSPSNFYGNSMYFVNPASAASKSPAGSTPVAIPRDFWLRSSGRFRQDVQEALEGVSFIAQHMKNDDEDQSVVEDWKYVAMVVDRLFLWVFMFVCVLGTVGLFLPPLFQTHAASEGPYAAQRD
Sequence of Neuronal acetylcholine receptor; alpha3/beta4 (P32297 whole entry): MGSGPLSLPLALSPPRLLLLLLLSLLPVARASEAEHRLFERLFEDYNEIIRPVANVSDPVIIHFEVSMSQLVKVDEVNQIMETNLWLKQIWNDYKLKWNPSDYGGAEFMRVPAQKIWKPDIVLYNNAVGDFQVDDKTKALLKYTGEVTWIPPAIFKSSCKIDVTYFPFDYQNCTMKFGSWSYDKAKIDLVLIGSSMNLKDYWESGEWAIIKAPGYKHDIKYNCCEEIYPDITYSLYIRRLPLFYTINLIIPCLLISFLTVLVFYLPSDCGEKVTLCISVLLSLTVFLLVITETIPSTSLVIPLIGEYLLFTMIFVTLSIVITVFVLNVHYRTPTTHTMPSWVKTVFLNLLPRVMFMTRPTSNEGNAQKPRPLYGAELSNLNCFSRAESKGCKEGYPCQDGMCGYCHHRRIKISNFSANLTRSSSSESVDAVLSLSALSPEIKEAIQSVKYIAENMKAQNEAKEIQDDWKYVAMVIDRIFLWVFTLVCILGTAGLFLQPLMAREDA
Procedure, shortened: (§6)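 Homogenates of HEK293 cells transfected with human α4β2 or α3β4 nAChR, with about 0.5 nM (±)-[3H]epibatidine and compound 10 pM–10 µM. Buffer: 50 mM Tris–HCl pH 7.4 with NaCl, KCl, MgCl2 and CaCl2. Incubated 90 min at room temperature; nonspecific binding defined with 300 µM (−)-nicotine tartrate. Filtered onto PEI-soaked GF/B, scintillation counted, triplicates; IC50 by nonlinear regression, Ki by Cheng–Prusoff.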

Homo sapiens [21] = species on record: Homo sapiens; assay: Selectivity ratio of Ki for human alpha3beta4 nAChR to Ki for human alpha7 nAChR
[22] = molecular target: Neuronal acetylcholine receptor; alpha4/beta2 (Homo sapiens, UniProt P17787+P43681); assay: Displacement of (+/-)[3H]-epibatidine from human alpha4beta2 nAChR transfected in HEK293 cells after 90 mins by liquid scintillation counting analysis; format: cell-based; procedure, shortened: as §6
Sequence of Neuronal acetylcholine receptor; alpha4/beta2 (P17787 whole entry): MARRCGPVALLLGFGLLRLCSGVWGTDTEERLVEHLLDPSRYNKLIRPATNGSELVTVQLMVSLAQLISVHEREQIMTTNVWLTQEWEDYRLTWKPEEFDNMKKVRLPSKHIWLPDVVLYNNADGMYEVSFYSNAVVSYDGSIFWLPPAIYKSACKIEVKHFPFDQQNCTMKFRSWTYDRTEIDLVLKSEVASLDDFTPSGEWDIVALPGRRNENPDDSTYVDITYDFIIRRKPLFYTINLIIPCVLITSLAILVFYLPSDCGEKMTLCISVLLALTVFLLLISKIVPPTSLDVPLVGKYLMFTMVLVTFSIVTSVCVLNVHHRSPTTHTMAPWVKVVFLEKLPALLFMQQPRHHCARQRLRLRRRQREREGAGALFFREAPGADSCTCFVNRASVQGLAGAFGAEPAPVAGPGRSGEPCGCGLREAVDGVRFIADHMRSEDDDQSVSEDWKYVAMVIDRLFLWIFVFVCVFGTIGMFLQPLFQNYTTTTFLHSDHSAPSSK
Sequence of Neuronal acetylcholine receptor; alpha4/beta2 (P43681 whole entry): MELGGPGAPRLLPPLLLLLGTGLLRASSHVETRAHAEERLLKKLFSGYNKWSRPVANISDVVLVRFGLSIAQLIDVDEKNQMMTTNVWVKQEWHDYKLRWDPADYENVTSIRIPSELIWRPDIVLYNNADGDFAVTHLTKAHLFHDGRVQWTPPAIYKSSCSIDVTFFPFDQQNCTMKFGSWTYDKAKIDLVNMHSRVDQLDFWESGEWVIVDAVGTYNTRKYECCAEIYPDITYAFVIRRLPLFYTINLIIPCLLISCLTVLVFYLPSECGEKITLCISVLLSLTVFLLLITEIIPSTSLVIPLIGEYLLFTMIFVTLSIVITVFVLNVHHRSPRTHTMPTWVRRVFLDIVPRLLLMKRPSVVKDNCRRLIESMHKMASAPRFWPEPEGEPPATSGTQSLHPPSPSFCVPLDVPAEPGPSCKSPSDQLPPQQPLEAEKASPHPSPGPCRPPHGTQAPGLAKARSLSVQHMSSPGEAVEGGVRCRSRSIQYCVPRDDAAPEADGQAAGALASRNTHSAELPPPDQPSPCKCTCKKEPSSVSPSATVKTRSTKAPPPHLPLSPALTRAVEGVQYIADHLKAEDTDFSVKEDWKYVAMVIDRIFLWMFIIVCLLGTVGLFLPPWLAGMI

Homo sapiens [23] = species on record: Homo sapiens; assay: Selectivity ratio of Ki for human alpha4beta2 nAChR to Ki for human alpha7 nAChR
[24] = molecular target: T1, Neuronal acetylcholine receptor subunit alpha-7; assay: Displacement of [3H]-methyllycaconitine from human alpha7 nAChR transfected in human SH-SY5Y cells after 240 mins by liquid scintillation counting analysis; format: cell-based
Procedure, shortened: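 Homogenates of SH-SY5Y cells transfected with human α7 nAChR, with about 0.3 nM [3H]methyllycaconitine and compound 10 pM–10 µM in Tris–HCl pH 7.4 saline buffer. Incubated 240 min at room temperature; nonspecific binding defined with 300 µM (−)-nicotine tartrate. Filtered onto PEI-soaked GF/B, washed with ice-cold Tris, scintillation counted, triplicates; Ki via Cheng–Prusoff.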

T1 sequence (P36544 whole entry): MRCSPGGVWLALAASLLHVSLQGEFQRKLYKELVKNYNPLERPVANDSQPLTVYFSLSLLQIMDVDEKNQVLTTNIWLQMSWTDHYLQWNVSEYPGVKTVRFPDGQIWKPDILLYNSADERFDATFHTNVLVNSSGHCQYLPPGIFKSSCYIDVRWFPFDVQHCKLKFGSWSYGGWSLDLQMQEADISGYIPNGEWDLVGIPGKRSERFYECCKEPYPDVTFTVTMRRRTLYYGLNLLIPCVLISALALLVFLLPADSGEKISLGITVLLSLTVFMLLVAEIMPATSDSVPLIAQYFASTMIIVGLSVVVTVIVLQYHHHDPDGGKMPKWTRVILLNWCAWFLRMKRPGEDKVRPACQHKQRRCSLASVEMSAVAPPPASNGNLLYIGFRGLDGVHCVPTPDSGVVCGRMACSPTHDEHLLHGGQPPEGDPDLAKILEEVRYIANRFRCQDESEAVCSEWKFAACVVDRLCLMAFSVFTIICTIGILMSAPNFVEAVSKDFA

Fc1ccc(-c2nnc(N3CCN4CCC3CC4)o2)cc1
pKi [1]: 7.94

[18F]c1ccc(-c2nnc(N3CCN4CCC3CC4)o2)cc1
Drug uptake (Brain [2]): 1.73 % ID/g

O=C(c1ccc(-c2cccc(C(F)(F)F)c2)o1)N1CCN2CCC1CC2
Drug uptake (Liver): 6.67 % ID/g | Drug uptake [3]: 218 % ID/g | Drug uptake (Mus musculus [4]): 2.25 % ID/g | pKi [5]: 8.96 | Drug uptake (Zone of skin): 1.7 % ID/g | Drug uptake (Heart): 1.77 % ID/g | Drug uptake (Lung): 4.56 % ID/g | Drug uptake (Kidney): 11.7 % ID/g | Drug uptake (Pancreas): 3.04 % ID/g | Drug uptake (Femur): 1.49 % ID/g | Drug uptake (Mus musculus [6]): 2.51 % ID/g | Drug uptake (Mus musculus [7]): 5.11 % ID/g | Drug uptake (Mus musculus [8]): 15.3 % ID/g | Drug uptake (Stomach): 9.71 % ID/g | Drug uptake (Blood): 0.75 % ID/g | Drug uptake (Spleen): 6.57 % ID/g | Drug uptake (Muscle tissue): 1.05 % ID/g | Drug uptake (Urinary bladder): 1.45 % ID/g | Drug uptake (Brain [9]): 0.14 % ID/g

[18F]CCn1ccc2ccc(-c3nnc(N4CCN5CCC4CC5)o3)cc21
Kp at 5 min [10]: 0.11 | remaining at 5 min [11]: 98% | remaining at 2 h [12]: ≥ 97% | remaining at 2 h [13]: ≥ 97% | Kp at 0.5 h [14]: 0.19 | logD [15]: -2.05 | logD at 0.5 h [16]: 1.11 | Kp at 0.25 h [17]: 0.18 | Kp at 1 h [18]: 0.26 | remaining at 5 min [19]: 98%

FCCn1ccc2ccc(-c3nnc(N4CCN5CCC4CC5)o3)cc21
pKi [20]: 6.99 | Ratio Ki (Homo sapiens [21]): 40.8 | pKi [22]: < 6.00 | Ratio Ki (Homo sapiens [23]): > 400 | pKi [24]: 8.60
